Data published in ChEMBL document CHEMBL1151249, “Cytotoxic and antimicrobial constituents of the bark of Diospyros maritima collected in two geographical locations in Indonesia” (J Nat Prod, 2004).
Converted amounts (≈) assume the structure as drawn.

What was measured:
KB = assay: Cytotoxicity against human KB cells; format: functional, cell-based
Lu1 = assay: Cytotoxicity against human Lu1 cells; format: functional; details: read-out: ED50 (the source's name)
LNCaP = assay: Cytotoxicity against human LNCAP cells; format: functional; details: read-out: ED50 (the source's name)
[1] = Cytotoxicity against human HUVEC; format: cell-based; details: HUVEC cells, read-out: ED50 (the source's name)
Micrococcus luteus [2] = assay: Antimicrobial activity against Micrococcus luteus after 18 hrs by zone-of-inhibition assay; format: functional, organism-based
Micrococcus luteus [3] = assay: Antimicrobial activity against Micrococcus luteus assessed as 99.9 % growth inhibition after 18 hrs by zone-of-inhibition assay; format: functional
Staphylococcus aureus [4] = assay: Antimicrobial activity against Staphylococcus aureus after 18 hrs by zone-of-inhibition assay; format: functional, organism-based
Staphylococcus aureus [5] = assay: Antimicrobial activity against Staphylococcus aureus assessed as 99.9 % growth inhibition after 18 hrs by zone-of-inhibition assay; format: functional
[6] = system: Mycolicibacterium smegmatis; assay: Antimicrobial activity against Mycobacterium smegmatis after 18 hrs by zone-of-inhibition assay; format: functional, organism-based
[7] = system: Mycolicibacterium smegmatis; assay: Antimicrobial activity against Mycobacterium smegmatis assessed as 99.9 % growth inhibition after 18 hrs by zone-of-inhibition assay; format: functional
Mycobacterium avium [8] = assay: Antimicrobial activity against Mycobacterium avium after 18 hrs by zone-of-inhibition assay; format: functional, organism-based
Candida albicans [9] = assay: Antifungal activity against Candida albicans after 18 hrs by zone-of-inhibition assay; format: functional, organism-based; details: for IC50: Candida albicans, 18 h
Cryptococcus neoformans [10] = assay: Antifungal activity against Cryptococcus neoformans after 18 hrs by zone-of-inhibition assay; format: functional, organism-based; details: for IC50: Cryptococcus neoformans, 18 h
Cryptococcus neoformans [11] = assay: Antifungal activity against Cryptococcus neoformans assessed as 99.9 % growth inhibition after 18 hrs by zone-of-inhibition assay; format: functional
Saccharomyces cerevisiae [12] = assay: Antifungal activity against Saccharomyces cerevisiae after 18 hrs by zone-of-inhibition assay; format: functional, organism-based
Saccharomyces cerevisiae [13] = assay: Antifungal activity against Saccharomyces cerevisiae assessed as 99.9 % growth inhibition after 18 hrs by zone-of-inhibition assay; format: functional
Aspergillus niger [14] = assay: Antifungal activity against Aspergillus niger after 18 hrs by zone-of-inhibition assay; format: functional, organism-based
Aspergillus niger [15] = assay: Antifungal activity against Aspergillus niger assessed as 99.9 % growth inhibition after 18 hrs by zone-of-inhibition assay; format: functional
Candida albicans [16] = assay: Antimicrobial activity against Candida albicans assessed as 99.9 % growth inhibition after 18 hrs by zone-of-inhibition assay; format: functional
Mycobacterium avium [17] = assay: Antimicrobial activity against Mycobacterium avium assessed as 99.9 % growth inhibition after 18 hrs by zone-of-inhibition assay; format: functional
Mus musculus [18] = assay: Toxicity in human KB cell xenografted mouse assessed as body weight loss at 5 mg/kg; format: organism-based; design: dose 5 mg/kg; details: in vivo
Method in brief: (§1)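 In vivo hollow fiber assay in mice, with KB, LNCaP or Lu1 cancer cells at intraperitoneal and subcutaneous sites. Doses ranged from 1.25 to 10 mg/kg, with six mice per dose group. Body weight and deaths were recorded alongside tumor-cell growth inhibition.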

Mus musculus [19] = assay: Toxicity in human LNCaP cell xenografted mouse assessed as body weight loss at 5 mg/kg; format: organism-based; design: dose 5 mg/kg; details: in vivo; method in brief: as §1
Mus musculus [20] = assay: Toxicity in human LU1 cell xenografted mouse assessed as body weight loss at 5 mg/kg; format: organism-based; design: dose 5 mg/kg; details: in vivo; method in brief: as §1
[21] = read-out: ED50 (the source's name)

Compound	EC50 (KB; [21]) [µg/mL]	EC50 (Lu1) [µg/mL]	EC50 (LNCaP) [µg/mL]	CC50 [1] [µg/mL]	IC50 (Micrococcus luteus [2]) [µg/mL]	Activity (Micrococcus luteus [3]) [µg/mL]	IC50 (Staphylococcus aureus [4]) [µg/mL]	Activity (Staphylococcus aureus [5]) [µg/mL]	IC50 [6] [µg/mL]	Activity [7] [µg/mL]	IC50 (Mycobacterium avium [8]) [µg/mL]	IC50 (Candida albicans [9]) [µg/mL]	IC50 (Cryptococcus neoformans [10]) [µg/mL]	Activity (Cryptococcus neoformans [11]) [µg/mL]	IC50 (Saccharomyces cerevisiae [12]) [µg/mL]	Activity (Saccharomyces cerevisiae [13]) [µg/mL]	IC50 (Aspergillus niger [14]) [µg/mL]	Activity (Aspergillus niger [15]) [µg/mL]	Activity (Candida albicans [16]) [µg/mL]	other results
COC1=CC(=O)c2c(O)cc(C)cc2C1=O	1.9 (≈ 8.71 µM)	0.2 (≈ 0.917 µM)	3.4 (≈ 15.6 µM)	2 (≈ 9.17 µM)	50 (≈ 229 µM)	800	200 (≈ 917 µM)	400	50 (≈ 229 µM)	800	50 (≈ 229 µM)	100 (≈ 458 µM)	50 (≈ 229 µM)	200	50 (≈ 229 µM)	200	100 (≈ 458 µM)	>1000	800	–
COC1=CC(=O)c2cc(C)cc(O)c2C1=O	2.4 (≈ 11 µM)	1.8 (≈ 8.25 µM)	4.1 (≈ 18.8 µM)	5.5 (≈ 25.2 µM)	700 (≈ 3210 µM)	>1000	> 1000	>1000	> 1000	>1000	700 (≈ 3210 µM)	> 1000	> 1000	>1000	> 1000	>1000	> 1000	>1000	>1000	–
COc1c(O)cc2ccc(=O)oc2c1OC	> 5	> 5	> 5	> 5	> 1000	>1000	> 1000	>1000	> 1000	>1000	> 1000	> 1000	> 1000	>1000	> 1000	>1000	> 1000	>1000	>1000	–
COC(=O)c1c(O)cc(C)cc1O	> 5	> 5	> 5	> 5	> 1000	>1000	> 1000	>1000	> 1000	>1000	> 1000	> 1000	> 1000	>1000	> 1000	>1000	> 1000	>1000	>1000	–
Cc1cc(O)c2c(c1)[C@@H](O)CCC2=O [4S-SHINANOLONE]	> 5	> 5	> 5	> 5	> 1000	>1000	> 1000	>1000	> 1000	>1000	> 1000	> 1000	> 1000	>1000	> 1000	>1000	> 1000	>1000	>1000	–
C=C(C)[C@@H]1CC[C@]2(CO)CC[C@]3(C)[C@H](CC[C@@H]4[C@@]5(C)CC[C@H](O)C(C)(C)[C@@H]5CC[C@]43C)[C@@H]12 [BETULIN]	> 5	> 5	> 5	> 5	–	–	–	–	–	–	–	–	–	–	–	–	–	–	–	–
CC[C@@]1(O)C(=O)OCc2c1cc1n(c2=O)Cc2cc3ccccc3nc2-1 [CAMPTOTHECIN]	–	–	–	–	–	–	–	–	–	–	–	–	–	–	–	–	–	–	–	EC50 (KB; read-out: EC50): 0.01 µg/mL (≈ 0.0287 µM)
CC1=CC(=O)c2c(ccc(C3=C(C)C(=O)c4cccc(O)c4C3=O)c2O)C1=O [CHITRANONE]	0.3 (≈ 0.801 µM)	1.1 (≈ 2.94 µM)	2.2 (≈ 5.88 µM)	2.1 (≈ 5.61 µM)	10 (≈ 26.7 µM)	>1000	90 (≈ 240 µM)	>1000	6 (≈ 16 µM)	20	5 (≈ 13.4 µM)	10 (≈ 26.7 µM)	3 (≈ 8.01 µM)	10	3 (≈ 8.01 µM)	10	6 (≈ 16 µM)	>1000	>1000	Activity (Mycobacterium avium [17]): 90 µg/mL
C=C(C)[C@@H]1CC[C@]2(C)CC[C@]3(C)[C@H](CC[C@@H]4[C@@]5(C)CC[C@H](O)C(C)(C)[C@@H]5CC[C@]43C)[C@@H]12 [LUPEOL]	> 5	> 5	> 5	> 5	> 1000	>1000	> 1000	>1000	> 1000	>1000	> 1000	> 1000	> 1000	>1000	> 1000	>1000	> 1000	>1000	>1000	–
COc1cc2c[n+](C)c3c4cc5c(cc4ccc3c2cc1OC)OCO5.[Cl-] [NITIDINE CHLORIDE]	–	–	–	–	200	5000	300	5000	1000	>5000	3000	–	–	300	300	3000	3000	>5000	200	Activity (Candida albicans [9]): 20 µg/mL; Activity (Cryptococcus neoformans [10]): 80 µg/mL
CC1=CC(=O)c2c(O)cccc2C1=O [PLUMBAGIN]	0.3 (≈ 1.59 µM)	0.3 (≈ 1.59 µM)	0.4 (≈ 2.13 µM)	0.4 (≈ 2.13 µM)	80 (≈ 425 µM)	600	100 (≈ 531 µM)	600	300 (≈ 1590 µM)	>1000	600 (≈ 3190 µM)	9 (≈ 47.8 µM)	20 (≈ 106 µM)	40	10 (≈ 53.1 µM)	40	20 (≈ 106 µM)	400	>1000	Activity (Mycobacterium avium [17]): >1000 µg/mL; Activity (Mus musculus [18]): Toxic; Activity (Mus musculus [19]): Toxic; Activity (Mus musculus [20]): Toxic
Cc1cc(O)c2c(c1)C(=O)C=CC2=O [RAMENTACEONE]	4.1 (≈ 21.8 µM)	13.2 (≈ 70.1 µM)	3.7 (≈ 19.7 µM)	5.7 (≈ 30.3 µM)	20 (≈ 106 µM)	1000	200 (≈ 1060 µM)	>1000	40 (≈ 213 µM)	600	5 (≈ 26.6 µM)	0.3 (≈ 1.59 µM)	0.3 (≈ 1.59 µM)	1	0.3 (≈ 1.59 µM)	1	5 (≈ 26.6 µM)	300	20	–
COc1cc2ccc(=O)oc2cc1O [SCOPOLETIN]	> 5	> 5	> 5	> 5	> 1000	>1000	> 1000	>1000	> 1000	>1000	> 1000	> 1000	> 1000	>1000	> 1000	>1000	> 1000	>1000	>1000	–
CC12C(=O)c3cccc(O)c3C(=O)C1CC1=C2C(=O)c2c(O)cccc2C1=O (centres undefined) [ZEYLANONE]	2.1 (≈ 5.61 µM)	14.5 (≈ 38.7 µM)	3.3 (≈ 8.82 µM)	3.3 (≈ 8.82 µM)	50 (≈ 134 µM)	>800	6 (≈ 16 µM)	>800	50 (≈ 134 µM)	400	200 (≈ 534 µM)	3 (≈ 8.01 µM)	10 (≈ 26.7 µM)	100	10 (≈ 26.7 µM)	500	30 (≈ 80.1 µM)	>800	3	–
